Results: ChEMBL document CHEMBL1132237, “Fluorination of 3-(3-(piperidin-1-yl)propyl)indoles and 3-(3-(piperazin-1-yl)propyl)indoles gives selective human 5-HT1D receptor ligands with improved pharmacokinetic profiles” (J Med Chem, 1999)

How the values were obtained:
[1] = target: T1, 5-hydroxytryptamine receptor 1B (Homo sapiens, UniProt P28222); experiment: Displacement of specific [3H]5-HT binding to cloned human 5-hydroxytryptamine 1B receptor expressed in CHO cells; assay type: cell-based
How it was run: (§1)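 Radioligand binding to human 5-HT1D and 5-HT1B receptors stably expressed in CHO cells. Radioligand was used at approximately its KD for each receptor. IC50 values are the logarithmic mean of 2–5 independent determinations, each run in duplicate. Maximum variance from the mean of log(IC50) was 4%. Selectivity is IC50(1B)/IC50(1D).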

[2] = target: T2, 5-hydroxytryptamine receptor 1D (Homo sapiens, UniProt P28221); experiment: Displacement of specific [3H]5-HT binding to cloned human 5-hydroxytryptamine 1D receptor expressed in CHO cells; assay type: cell-based; how it was run: as §1
[3] = target: Serotonin 1 receptors; 5-HT1B & 5-HT1D (Homo sapiens) (UniProt P28222+P28221); experiment: Selectivity towards 5-HT1D and to that of 5-HT1B in CHO cells; assay type: cell-based; how it was run: as §1
[4] = target: T1, 5-hydroxytryptamine receptor 1B; experiment: Agonist-induced [35S]GTP-gamma-S, binding in CHO cells stably transfected with human 5-hydroxytryptamine 1B receptor; assay type: functional, cell-based
How it was run: (§2)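 [35S]GTPγS binding stimulated by agonist, measured in CHO cells stably transfected with the human 5-HT1D or 5-HT1B receptor. EC50 values are the logarithmic mean of 2–3 independent determinations. Maximum variance of individual log(EC50) values from the mean was 4%.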

[5] = target: T2, 5-hydroxytryptamine receptor 1D; experiment: Agonist-induced [35S]GTP-gamma-S, binding in CHO cells stably transfected with human 5-hydroxytryptamine 1D receptor; assay type: functional, cell-based; how it was run: as §2
[6] = target: T1, 5-hydroxytryptamine receptor 1B; experiment: Efficacy was evaluated relative to human 5-HT1B receptor using [35S]GTP-gamma-S, as radioligand; assay type: functional
[7] = system: Rattus norvegicus; experiment: Oral absorption study in rat plasma obtained from hepatic portal vein after 0.5 hours of administration of 3 mg/kg orally; assay type: functional, organism-based; parameters: dose 3 mg/kg
How it was run: (§3)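 Male Sprague–Dawley rats, fasted overnight and with no surgery, received 3 mg/kg orally as a 0.6 mg/mL solution in PEG 400:5 mM HCl (25:75 v/v). Terminal blood was taken from the heart and hepatic portal vein under isoflurane at 0.5 and 2 h, three rats per time point. Plasma drug was measured by electrospray mass spectrometry. Values are mean ± SEM.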

[8] = system: Rattus norvegicus; experiment: Oral absorption study in rat plasma obtained from cardiac blood samples after 0.5 hours of administration of 3 mg/kg orally; assay type: functional, organism-based; parameters: dose 3 mg/kg; how it was run: as §3
[9] = system: Rattus norvegicus; experiment: Oral absorption study in rat plasma obtained from hepatic portal vein after 2 hours of administration of 3 mg/kg orally; assay type: functional, organism-based; parameters: dose 3 mg/kg; how it was run: as §3
[10] = system: Rattus norvegicus; experiment: Oral absorption study in rat plasma obtained from cardiac blood samples after 2 hours of administration of 3 mg/kg orally; assay type: functional, organism-based; parameters: dose 3 mg/kg; how it was run: as §3
[11] = pKa value by potentiometric; assay type: physicochemical
How it was run: (§4)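 Potentiometric titration in MeOH–H2O cosolvent with ionic strength set by 0.15 M KCl. Three titrations at different water/cosolvent ratios gave psKa values. Aqueous pKa was obtained by Yasuda–Shedlovsky extrapolation to 100% water, plotting psKa + log[H2O] against 1/ε.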

[12] = pKa value by potentiometric method; assay type: physicochemical; how it was run: as §4
[13] = target: T2, 5-hydroxytryptamine receptor 1D; experiment: Efficacy was evaluated relative to human 5-hydroxytryptamine 1D receptor using [35S]GTP-gamma-S, as radioligand; assay type: functional

T2 sequence (P28221 whole entry): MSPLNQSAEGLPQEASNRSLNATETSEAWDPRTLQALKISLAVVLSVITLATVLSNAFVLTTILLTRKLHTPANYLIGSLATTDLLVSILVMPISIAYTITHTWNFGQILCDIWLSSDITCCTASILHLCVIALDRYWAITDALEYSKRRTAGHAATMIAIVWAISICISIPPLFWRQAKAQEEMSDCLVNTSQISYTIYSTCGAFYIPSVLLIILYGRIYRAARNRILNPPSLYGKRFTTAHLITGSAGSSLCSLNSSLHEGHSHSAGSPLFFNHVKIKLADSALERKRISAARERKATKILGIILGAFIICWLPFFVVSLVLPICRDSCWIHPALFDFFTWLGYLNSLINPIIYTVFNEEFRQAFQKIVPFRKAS
T1 sequence (P28222 whole entry): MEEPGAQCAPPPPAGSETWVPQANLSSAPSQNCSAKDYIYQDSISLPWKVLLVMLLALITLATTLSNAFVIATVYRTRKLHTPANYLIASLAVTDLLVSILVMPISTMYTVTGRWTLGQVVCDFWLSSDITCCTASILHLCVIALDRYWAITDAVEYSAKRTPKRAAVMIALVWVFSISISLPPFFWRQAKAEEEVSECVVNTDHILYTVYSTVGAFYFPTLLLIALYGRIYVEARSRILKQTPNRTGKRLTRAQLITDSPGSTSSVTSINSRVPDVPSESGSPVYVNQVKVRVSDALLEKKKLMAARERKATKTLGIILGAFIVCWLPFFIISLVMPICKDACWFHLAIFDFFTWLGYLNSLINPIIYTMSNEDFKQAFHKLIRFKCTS

Structure (SMILES)	IC50 [1]	IC50 [2]	Selectivity [3]	further results
Fc1ccccc1CCN1CCN(CC(F)Cc2c[nH]c3ccc(-n4cnnc4)cc23)CC1 (configuration not stated)	520 nM	4.7 nM	111	–
Fc1cccc(CCC2(F)CCN(CCCc3c[nH]c4ccc(-n5cnnc5)cc34)CC2)c1	22 nM	0.7 nM	31	EC50 [4]: 440 nM; EC50 [5]: 5 nM; Efficacy [6]: 88%
CN(Cc1ccccc1)C1CCN(CC(F)(F)Cc2c[nH]c3ccc(-n4cnnc4)cc23)CC1	2100 nM	35 nM	60	–
F[C@@H]1CN(CCCc2c[nH]c3ccc(-n4cnnc4)cc23)CC[C@@H]1NCc1ccccc1C(F)(F)F	300 nM	13 nM	23	–
Fc1cccc(CCN2CCN(CC(F)Cc3c[nH]c4ccc(-n5cnnc5)cc34)CC2)c1 (stereo in doubt; 28) [listing 1 of 2 here]	–	–	196	–
FC(Cc1c[nH]c2ccc(-n3cnnc3)cc12)CN1CCC(OCc2ccccc2)CC1 (configuration not stated)	3000 nM	30 nM	100	–
c1ccc(CC2CCN(CCCc3c[nH]c4ccc(-n5cnnc5)cc34)CC2)cc1	19 nM	0.3 nM	63	Plasma concentration [7]: 25 ng/mL; EC50 [4]: 120 nM; Plasma concentration [8]: < 2 ng/mL; Efficacy [6]: 62%; Plasma concentration [9]: 33 ng/mL; Plasma concentration [10]: < 2 ng/mL; pKa [11]: 9.7
FC(F)(Cc1c[nH]c2ccc(-n3cnnc3)cc12)CN1CCC(COc2ccccc2)CC1	7200 nM	280 nM	26	–
Fc1cccc(CCN2CCN(C[C@@H](F)Cc3c[nH]c4ccc(-n5cnnc5)cc34)CC2)c1	680 nM	5.8 nM	117	–
FC1(CCc2ccccc2)CCN(CCCc2c[nH]c3ccc(-n4cnnc4)cc23)CC1	49 nM	2 nM	25	–
CN(Cc1ccccc1C(F)(F)F)[C@H]1CCN(CCCc2c[nH]c3ccc(-n4cnnc4)cc23)C[C@H]1F	220 nM	9.3 nM	24	pKa [12]: 7.7
Fc1cccc(CC2(F)CCN(CCCc3c[nH]c4ccc(-n5cnnc5)cc34)CC2)c1	5.3 nM	0.4 nM	13	–
F[C@H]1CN(CCCc2c[nH]c3ccc(-n4cnnc4)cc23)CC[C@@H]1NCc1ccccc1C(F)(F)F	170 nM	5 nM	34	–
CN(Cc1ccccc1C(F)(F)F)[C@H]1CCN(CCCc2c[nH]c3ccc(-n4cnnc4)cc23)C[C@@H]1F	220 nM	13 nM	17	pKa [12]: 6.9
Fc1cccc(CCN2CCN(CC(F)Cc3c[nH]c4ccc(-n5cnnc5)cc34)CC2)c1 (stereo in doubt; 28) [listing 2 of 2 here]	1000 nM	5.1 nM	–	–
CC(CN1CCN(CC(F)Cc2c[nH]c3ccc(-n4cnnc4)cc23)CC1)c1cccc(F)c1 (configuration not stated)	280 nM	0.9 nM	311	EC50 [4]: 1500 nM; Efficacy [13]: 112%; EC50 [5]: 1.9 nM; Efficacy [6]: 87%
c1ccc(CN2CCN(CCCc3c[nH]c4ccc(-n5cnnc5)cc34)CC2)cc1	–	0.14 nM	79	Plasma concentration [7]: 168 ng/mL; Plasma concentration [8]: 42 ng/mL; pKa [11]: 8.2
CC(CN1CCN(CC(F)(F)Cc2c[nH]c3ccc(-n4cnnc4)cc23)CC1)c1ccc(F)cc1 (configuration not stated)	1000 nM	1.8 nM	556	–
CN(Cc1ccccc1)[C@H]1CCN(CCCc2c[nH]c3ccc(-n4cnnc4)cc23)C[C@H]1F	220 nM	12 nM	18	Plasma concentration [7]: 216 ng/mL; Plasma concentration [8]: 2 ng/mL; Plasma concentration [9]: 136 ng/mL; Plasma concentration [10]: 3 ng/mL; pKa [12]: 8

Structure (SMILES)	IC50 [1]	IC50 [2]	Selectivity [3]	further results
CC(CN1CCN(CC(F)(F)Cc2c[nH]c3ccc(-n4cnnc4)cc23)CC1)c1ccccc1 (configuration not stated)	1800 nM	6.2 nM	290	EC50 [4]: 5100 nM; Efficacy [13]: 123%; EC50 [5]: 16 nM; Efficacy [6]: 53%
Fc1cccc(CCN2CCN(CC(F)Cc3c[nH]c4ccc(-n5cnnc5)cc34)CC2)c1 (stereo in doubt; 25) [listing 1 of 2 here]	1200 nM	3.5 nM	–	EC50 [4]: 810 nM; EC50 [5]: 3.8 nM
Fc1cccc(CCN2CCN(CC(F)Cc3c[nH]c4ccc(-n5cnnc5)cc34)CC2)c1 (stereo in doubt; 25) [listing 2 of 2 here]	–	–	343	Efficacy [6]: 25%
CN(Cc1ccccc1)C1CCN(CCCc2c[nH]c3ccc(-n4cnnc4)cc23)CC1	140 nM	2.1 nM	67	Plasma concentration [7]: 4 ng/mL; EC50 [4]: 1400 nM; EC50 [5]: 1.5 nM; Plasma concentration [8]: < 1 ng/mL; Efficacy [6]: 77%; Plasma concentration [9]: 66 ng/mL; Plasma concentration [10]: 5 ng/mL; pKa [11]: 9.3
Fc1ccccc1CCC1(F)CCN(CCCc2c[nH]c3ccc(-n4cnnc4)cc23)CC1	16 nM	0.8 nM	20	–
FC1(Cc2ccccc2)CCN(CCCc2c[nH]c3ccc(-n4cnnc4)cc23)CC1	15 nM	0.9 nM	17	Plasma concentration [7]: 570 ng/mL; EC50 [4]: 66 nM; EC50 [5]: 0.4 nM; Plasma concentration [8]: 52 ng/mL; Efficacy [6]: 67%; Plasma concentration [9]: 273 ng/mL; Plasma concentration [10]: 35 ng/mL; pKa [12]: 8.8
FC(F)(Cc1c[nH]c2ccc(-n3cnnc3)cc12)CN1CCC(CCc2ccccc2)CC1	5800 nM	56 nM	104	–
CN(Cc1ccccc1)[C@H]1CCN(CCCc2c[nH]c3ccc(-n4cnnc4)cc23)C[C@@H]1F	13 nM	2.1 nM	6	–
Fc1ccc(CCN2CCN(CC(F)Cc3c[nH]c4ccc(-n5cnnc5)cc34)CC2)cc1 (configuration not stated)	540 nM	5.5 nM	98	–
OC(Cc1c[nH]c2ccc(-n3cnnc3)cc12)CN1CCN(Cc2ccccc2)CC1 (configuration not stated)	360 nM	1.8 nM	200	–
Fc1ccccc1CC1(F)CCN(CCCc2c[nH]c3ccc(-n4cnnc4)cc23)CC1	3.1 nM	0.1 nM	–	–
CC(CN1CCN(CC(F)Cc2c[nH]c3ccc(-n4cnnc4)cc23)CC1)c1ccc(F)cc1 (configuration not stated)	310 nM	1 nM	310	EC50 [4]: 1700 nM; Efficacy [13]: 106%; EC50 [5]: 1.6 nM; Efficacy [6]: 79%
Fc1ccc(CCC2(F)CCN(CCCc3c[nH]c4ccc(-n5cnnc5)cc34)CC2)cc1	25 nM	1 nM	25	–
FC(Cc1c[nH]c2ccc(-n3cnnc3)cc12)CN1CCN(CCc2ccccc2)CC1 (configuration not stated)	930 nM	6.8 nM	137	–
CC(CC1(F)CCN(CCCc2c[nH]c3ccc(-n4cnnc4)cc23)CC1)c1ccccc1 (configuration not stated)	28 nM	0.6 nM	47	EC50 [4]: 510 nM; Efficacy [13]: 86%; EC50 [5]: 2.6 nM; Efficacy [6]: 85%
CC(CN1CCN(CC(F)Cc2c[nH]c3ccc(-n4cnnc4)cc23)CC1)c1ccccc1F (configuration not stated)	380 nM	1 nM	380	–
FC1(Cc2ccccc2C(F)(F)F)CCN(CCCc2c[nH]c3ccc(-n4cnnc4)cc23)CC1	14 nM	0.3 nM	47	EC50 [4]: 290 nM; Efficacy [13]: 61%; EC50 [5]: 0.2 nM; Efficacy [6]: 91%
CN(Cc1ccccc1)C1CCN(CC(F)Cc2c[nH]c3ccc(-n4cnnc4)cc23)CC1 (configuration not stated)	1200 nM	–	22	Plasma concentration [7]: 57 ng/mL; EC50 [4]: 10300 nM; Plasma concentration [8]: 2 ng/mL; Efficacy [6]: 59%; Plasma concentration [9]: 217 ng/mL; Plasma concentration [10]: 10 ng/mL; pKa [12]: 8.5
FC(F)(Cc1c[nH]c2ccc(-n3cnnc3)cc12)CN1CCC(Cc2ccccc2)CC1	1300 nM	78 nM	17	pKa [12]: 6.7
